Measurements taken from ChEMBL document CHEMBL1149778, “Synthesis of some novel 2,4-disubstituted thiazoles as possible antimicrobial agents” (2008).
In brackets after ≈: the same amount, converted by molar mass.

What was measured:
[1] = system: Escherichia coli; assay: Antibacterial activity against Escherichia coli ATTC 25922 assessed as zone of inhibition after 16 to 18 hrs by serial plate dilution method; assay type: functional, ATCC25922
Outline: (§1)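 Agar well diffusion: 20 ml agar per dish seeded with bacterial suspension, excess decanted, dishes held 1 h at 37 °C. Wells punched, compounds in DMSO added at their MIC levels, DMSO wells as control. Zone of inhibition measured.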

[2] = system: Staphylococcus aureus; assay: Antibacterial activity against Staphylococcus aureus ATTC 25923 assessed as zone of inhibition after 16 to 18 hrs by serial plate dilution method; assay type: functional; outline: as §1
[3] = system: Aspergillus fumigatus; assay: Antifungal activity against Aspergillus fumigatus NCIM No.902 assessed as zone of inhibition by serial plate dilution method; assay type: functional
Outline: (§2)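 Sabouraud agar (peptone, D-glucose, agar; pH 5.7), 20 ml per dish, lawned with a saline spore suspension from a loopful of fungus. Excess decanted, plates dried 1 h at 37 °C. Wells punched and compounds in DMSO added, DMSO as control. Triplicate plates, 37 °C for 3-4 days; inhibition-zone diameter measured.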

[4] = system: Aspergillus flavus; assay: Antifungal activity against Aspergillus flavus NCIM No.524 by serial plate dilution method; assay type: functional
[5] = system: Staphylococcus aureus; assay: Antibacterial activity against Staphylococcus aureus ATTC 25923 after 16 to 18 hrs by serial plate dilution method; assay type: functional
Outline: (§3)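 MIC by broth serial dilution: compound serially diluted in Mueller-Hinton broth, tubes adjusted to […] with phosphate buffer. Standardized bacterial suspension inoculated, incubated 16-18 h at 37 °C. MIC read as the lowest concentration with no visible growth.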

[6] = system: Talaromyces marneffei; assay: Antifungal activity against Penicillium marneffei by serial plate dilution method; assay type: functional
[7] = system: Talaromyces marneffei; assay: Antifungal activity against Penicillium marneffei assessed as zone of inhibition by serial plate dilution method; assay type: functional; outline: as §2
[8] = system: Pseudomonas aeruginosa; assay: Antibacterial activity against Pseudomonas aeruginosa ATTC 27853 after 16 to 18 hrs by serial plate dilution method; assay type: functional; conditions: ATCC27853; outline: as §3
[9] = system: Trichophyton mentagrophytes; assay: Antifungal activity against Trichophyton mentagrophytes by serial plate dilution method; assay type: functional
[10] = system: Trichophyton mentagrophytes; assay: Antifungal activity against Trichophyton mentagrophytes assessed as zone of inhibition by serial plate dilution method; assay type: functional; outline: as §2
[11] = system: Bacillus subtilis; assay: Antibacterial activity against Bacillus subtilis assessed as zone of inhibition after 16 to 18 hrs by serial plate dilution method; assay type: functional; outline: as §1
[12] = system: Bacillus subtilis; assay: Antibacterial activity against Bacillus subtilis after 16 to 18 hrs by serial plate dilution method; assay type: functional; outline: as §3
[13] = system: Pseudomonas aeruginosa; assay: Antibacterial activity against Pseudomonas aeruginosa ATTC 27853 assessed as zone of inhibition after 16 to 18 hrs by serial plate dilution method; assay type: functional, ATCC27853; outline: as §1
[14] = system: Aspergillus flavus; assay: Antifungal activity against Aspergillus flavus NCIM No.524 assessed as zone of inhibition by serial plate dilution method; assay type: functional; outline: as §2
[15] = system: Escherichia coli; assay: Antibacterial activity against Escherichia coli ATTC 25922 after 16 to 18 hrs by serial plate dilution method; assay type: functional; conditions: ATCC25922; outline: as §3
[16] = system: Aspergillus fumigatus; assay: Antifungal activity against Aspergillus fumigatus NCIM No.902 by serial plate dilution method; assay type: functional

| Compound | inhibition zone (IZ) [1] [mm] | inhibition zone (IZ) [2] [mm] | inhibition zone (IZ) [3] [mm] | MIC [4] [µg/mL] | MIC [5] [µg/mL] | MIC [6] [µg/mL] | inhibition zone (IZ) [7] [mm] | MIC [8] [µg/mL] | MIC [9] [µg/mL] | inhibition zone (IZ) [10] [mm] | inhibition zone (IZ) [11] [mm] | MIC [12] [µg/mL] | inhibition zone (IZ) [13] [mm] | inhibition zone (IZ) [14] [mm] | MIC [15] [µg/mL] | MIC [16] [µg/mL] |
| --- | --- | --- | --- | --- | --- | --- | --- | --- | --- | --- | --- | --- | --- | --- | --- | --- |
| CSc1ccc(-c2csc(-c3cc(Cl)cc(Cl)c3Cl)n2)cc1 | 16 | 16 | 11 | 12.5 (≈ 32.3 µM) | 6.25 (≈ 16.2 µM) | 25 (≈ 64.6 µM) | <10 | 6.25 (≈ 16.2 µM) | 12.5 (≈ 32.3 µM) | 11 | 16 | 6.25 (≈ 16.2 µM) | 16 | 11 | 6.25 (≈ 16.2 µM) | 12.5 (≈ 32.3 µM) |
| Clc1cc(Cl)c(Cl)c(-c2nc(-c3ccc(-c4ccccc4)cc3)cs2)c1 | <10 | 11 | 16 | 6.25 (≈ 15 µM) | 12.5 (≈ 30 µM) | 6.25 (≈ 15 µM) | 16 | 12.5 (≈ 30 µM) | 6.25 (≈ 15 µM) | 16 | 11 | 12.5 (≈ 30 µM) | 11 | 16 | 25 (≈ 60 µM) | 6.25 (≈ 15 µM) |
| O=[N+]([O-])c1ccc(-c2csc(-c3cc(Cl)cc(Cl)c3Cl)n2)cc1 | 16 | 11 | 11 | 12.5 (≈ 32.4 µM) | 12.5 (≈ 32.4 µM) | 25 (≈ 64.8 µM) | <10 | 6.25 (≈ 16.2 µM) | 25 (≈ 64.8 µM) | <10 | <10 | 25 (≈ 64.8 µM) | 16 | 11 | 6.25 (≈ 16.2 µM) | 12.5 (≈ 32.4 µM) |
| Cc1cc(C)nc(SCc2csc(-c3cc(Cl)cc(Cl)c3Cl)n2)n1 | 16 | 16 | <10 | 6.25 (≈ 15 µM) | 6.25 (≈ 15 µM) | 6.25 (≈ 15 µM) | 16 | 6.25 (≈ 15 µM) | 25 (≈ 60 µM) | <10 | 16 | 6.25 (≈ 15 µM) | 16 | 16 | 6.25 (≈ 15 µM) | 25 (≈ 60 µM) |
| NC(=O)c1cc(-c2csc(N/N=C/c3cc(Cl)cc(Cl)c3Cl)n2)ccc1O | 16 | 16 | 11 | 12.5 (≈ 28.3 µM) | 6.25 (≈ 14.1 µM) | 12.5 (≈ 28.3 µM) | 11 | 6.25 (≈ 14.1 µM) | 12.5 (≈ 28.3 µM) | 11 | 16 | 6.25 (≈ 14.1 µM) | 16 | 11 | 6.25 (≈ 14.1 µM) | 12.5 (≈ 28.3 µM) |
| Clc1ccc(-c2csc(-c3cc(Cl)cc(Cl)c3Cl)n2)cc1 | 16 | 11 | 16 | 25 (≈ 66.6 µM) | 12.5 (≈ 33.3 µM) | 25 (≈ 66.6 µM) | <10 | 6.25 (≈ 16.7 µM) | 6.25 (≈ 16.7 µM) | 16 | <10 | 25 (≈ 66.6 µM) | 16 | <10 | 6.25 (≈ 16.7 µM) | 6.25 (≈ 16.7 µM) |
| CN1CCN(Cc2csc(-c3cc(Cl)cc(Cl)c3Cl)n2)CC1 | 16 | 16 | 16 | 25 (≈ 66.4 µM) | 6.25 (≈ 16.6 µM) | 25 (≈ 66.4 µM) | <10 | 6.25 (≈ 16.6 µM) | 6.25 (≈ 16.6 µM) | 16 | 16 | 6.25 (≈ 16.6 µM) | 16 | <10 | 6.25 (≈ 16.6 µM) | 6.25 (≈ 16.6 µM) |
| Clc1cc(Cl)c(Cl)c(/C=N/Nc2nc(-c3cccnc3)cs2)c1 | 11 | <10 | 16 | 6.25 (≈ 16.3 µM) | 25 (≈ 65.2 µM) | 6.25 (≈ 16.3 µM) | 16 | 12.5 (≈ 32.6 µM) | 6.25 (≈ 16.3 µM) | 16 | 10 | 12.5 (≈ 32.6 µM) | 11 | 16 | 12.5 (≈ 32.6 µM) | 6.25 (≈ 16.3 µM) |
| COc1ccc(-c2csc(-c3cc(Cl)cc(Cl)c3Cl)n2)cc1 | 16 | 11 | <10 | 25 (≈ 67.4 µM) | 12.5 (≈ 33.7 µM) | 25 (≈ 67.4 µM) | <10 | 12.5 (≈ 33.7 µM) | 25 (≈ 67.4 µM) | <10 | 11 | 12.5 (≈ 33.7 µM) | 11 | <10 | 6.25 (≈ 16.9 µM) | 25 (≈ 67.4 µM) |
| Clc1cc(Cl)c(Cl)c(-c2nc(CN3CCCCC3)cs2)c1 | <10 | 16 | <10 | 25 (≈ 69.1 µM) | 6.25 (≈ 17.3 µM) | 25 (≈ 69.1 µM) | <10 | 12.5 (≈ 34.6 µM) | 25 (≈ 69.1 µM) | <10 | 16 | 6.25 (≈ 17.3 µM) | 11 | <10 | 25 (≈ 69.1 µM) | 25 (≈ 69.1 µM) |
| NC(=O)c1cc(-c2csc(-c3cc(Cl)cc(Cl)c3Cl)n2)ccc1O | 16 | 16 | <10 | 6.25 (≈ 15.6 µM) | 6.25 (≈ 15.6 µM) | 6.25 (≈ 15.6 µM) | 16 | 6.25 (≈ 15.6 µM) | 25 (≈ 62.5 µM) | <10 | 16 | 6.25 (≈ 15.6 µM) | 16 | 16 | 6.25 (≈ 15.6 µM) | 25 (≈ 62.5 µM) |
| CSc1ccc(-c2csc(N/N=C/c3cc(Cl)cc(Cl)c3Cl)n2)cc1 | 16 | 16 | 16 | 25 (≈ 58.3 µM) | 6.25 (≈ 14.6 µM) | 25 (≈ 58.3 µM) | <10 | 6.25 (≈ 14.6 µM) | 6.25 (≈ 14.6 µM) | 16 | 16 | 6.25 (≈ 14.6 µM) | 16 | <10 | 6.25 (≈ 14.6 µM) | 6.25 (≈ 14.6 µM) |
| Cc1cc(C2CCCCC2)n(O)c(=O)c1.NCCO [CICLOPIROX OLAMINE] | – | – | 16 | 6.25 | – | 6.25 | 16 | – | 6.25 | 16 | – | – | – | 16 | – | 6.25 |
| O=C(O)c1cn(C2CC2)c2cc(N3CCNCC3)c(F)cc2c1=O [CIPROFLOXACIN] | 16 | 16 | – | – | – | – | – | – | – | – | 21 | 1.56 (≈ 4.71 µM) | 16 | – | – | – |
